In ChEMBL document CHEMBL3271971, “Antineoplastic and biochemical properties of arylsulfonylhydrazones of 2-formylpyridine N-oxide” (J Med Chem, 1976):

Experiments:
[1] = Antineoplastic activity against mouse S180A cells allografted in CD-1 mouse assessed as mouse survival at 20 mg/kg administered qd for 6 days measured for 50 days relative to control; format: functional
Procedure, shortened: (§1)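 Ascitic tumours were transplanted from an appropriate donor mouse carrying a 7-day tumour growth. Drug was given at 10–60 mg/kg/day for six consecutive days. Sensitivity was judged by prolongation of survival time relative to untreated tumour-bearing controls. Mice were weighed throughout, and percentage weight change from onset to end of therapy indicated toxicity.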

Mus musculus [2] = assay: Toxicity in CD-1 mouse allografted with mouse EAC cells assessed as change in body weight at 60 mg/kg administered qd for 6 days (reference value: 26.8%); format: organism-based, Ehrlich; design: dose 60 mg/kg; conditions: in vivo, 144 h
Procedure, shortened: (§2)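 Ascitic tumors were transplanted from a donor mouse bearing a 7-day tumor. Daily doses were given for six consecutive days. Percentage body-weight change from onset to termination of therapy served as the index of drug toxicity.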

Mus musculus [3] = assay: Toxicity in CD-1 mouse allografted with mouse S180A cells assessed as change in body weight at 40 mg/kg administered qd for 6 days (reference value: 23.2%); format: organism-based; design: dose 40 mg/kg; conditions: in vivo, 144 h
[4] = Antineoplastic activity against 1-formylisoquinoline thiosemicarbazone-resistant mouse S180A cells allografted in CD-1 mouse assessed as average survival at 60 mg/kg administered qd for 6 days (reference value: 14.4 +/- 0.9 days); format: functional; procedure, shortened: as §1
Mus musculus [5] = assay: Toxicity in CD-1 mouse allografted with 1-formylisoquinoline thiosemicarbazone-resistant mouse S180A cells assessed as change in body weight at 60 mg/kg administered qd for 6 days (reference value: 29.6%); format: organism-based; design: dose 60 mg/kg; conditions: in vivo, 144 h; procedure, shortened: as §2
Mus musculus [6] = assay: Toxicity in CD-1 mouse allografted with mouse S180A cells assessed as change in body weight at 20 mg/kg administered qd for 6 days (reference value: 23.2%); format: organism-based; design: dose 20 mg/kg; conditions: in vivo, 144 h
Mus musculus [7] = assay: Effect on RNA synthesis in tumor of CD-1 mouse allografted with mouse S180A cells assessed as [3H]-uridine incorporation at 20 mg/kg, ip pretreated for 1 hr followed by radiotracer-addition measured after 1 hr relative to control; format: functional; conditions: route intraperitoneal
Procedure, shortened: (§3)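 Sarcoma 180 ascites cells implanted 6 days earlier. Mice received a single ip dose of 10–80 mg/kg, then 1 h later an ip tracer: 200 μg thymidine-3H, 200 μg uridine-3H or 125 μg DL-leucine-14C. Tracer was incorporated for 1 h. Specific activity of tumor-cell DNA, RNA or protein is expressed as % of untreated controls. Values are means of 4-16 mice, each analyzed separately.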

Mus musculus [8] = assay: Effect on protein synthesis in tumor of CD-1 mouse allografted with mouse S180A cells assessed as [14C]-leucine incorporation at 80 mg/kg, ip pretreated for 1 hr followed by radiotracer-addition measured after 1 hr relative to control; format: functional; conditions: route intraperitoneal; procedure, shortened: as §3
Mus musculus [9] = assay: Effect on protein synthesis in tumor of CD-1 mouse allografted with mouse S180A cells assessed as [14C]-leucine incorporation at 80 mg/kg, ip pretreated for 6 hrs followed by radiotracer-addition measured after 1 hr relative to control; format: functional; conditions: route intraperitoneal
Procedure, shortened: (§4)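 Mice bearing 6-day Sarcoma 180 ascites implants received a single ip dose of 80 mg/kg. At the stated pretreatment time they were given ip tracer: 200 μg thymidine-3H, 200 μg uridine-3H or 125 μg DL-leucine-14C. After 1 h of incorporation, specific radioactivity of DNA, RNA or protein was read as % of control incorporation.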

Mus musculus [10] = assay: Toxicity in CD-1 mouse allografted with mouse S180A cells assessed as change in body weight at maximum effective dose administered qd for 6 days (reference value: 23.2%); format: organism-based; conditions: 144 h
[11] = Antineoplastic activity against mouse S180A cells allografted in CD-1 mouse assessed as average survival at 40 mg/kg administered qd for 6 days (reference value: 12.9 +/- 1.2 days); format: functional; procedure, shortened: as §1
Mus musculus [12] = assay: Effect on DNA synthesis in tumor of CD-1 mouse allografted with mouse S180A cells assessed as [3H]-thymidine incorporation at 20 mg/kg, ip pretreated for 1 hr followed by radiotracer-addition measured after 1 hr relative to control; format: functional; conditions: route intraperitoneal; procedure, shortened: as §3
Mus musculus [13] = assay: Effect on RNA synthesis in tumor of CD-1 mouse allografted with mouse S180A cells assessed as [3H]-uridine incorporation at 40 mg/kg, ip pretreated for 1 hr followed by radiotracer-addition measured after 1 hr relative to control; format: functional; conditions: route intraperitoneal; procedure, shortened: as §3
Mus musculus [14] = assay: Effect on DNA synthesis in tumor of CD-1 mouse allografted with mouse S180A cells assessed as [3H]-thymidine incorporation at 10 mg/kg, ip pretreated for 1 hr followed by radiotracer-addition measured after 1 hr relative to control; format: functional; conditions: route intraperitoneal; procedure, shortened: as §3
Mus musculus [15] = assay: Effect on RNA synthesis in tumor of CD-1 mouse allografted with mouse S180A cells assessed as [3H]-uridine incorporation at 10 mg/kg, ip pretreated for 1 hr followed by radiotracer-addition measured after 1 hr relative to control; format: functional; conditions: route intraperitoneal; procedure, shortened: as §3
[16] = Antineoplastic activity against mouse S180A cells allografted in CD-1 mouse assessed as average survival at maximum effective dose administered qd for 6 days (reference value: 12.5 +/- 0.3 days); format: functional
Procedure, shortened: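 Sarcoma 180 ascites cells were transplanted from a donor mouse bearing a 7-day tumour. Each agent was tested at 10–60 mg/kg/day, once daily for six consecutive days, starting 24 h after transplantation, in groups of 5–10 mice. Pooled untreated controls totalled 40 mice. Mice surviving beyond 50 days were counted as 50-day survivors, and body-weight change over therapy served as the toxicity index.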

[17] = Antineoplastic activity against mouse S180A cells allografted in CD-1 mouse assessed as mouse survival at 40 mg/kg administered qd for 6 days measured for 50 days relative to control; format: functional; procedure, shortened: as §1
Mus musculus [18] = assay: Effect on protein synthesis in tumor of CD-1 mouse allografted with mouse S180A cells assessed as [14C]-leucine incorporation at 40 mg/kg, ip pretreated for 1 hr followed by radiotracer-addition measured after 1 hr relative to control; format: functional; conditions: route intraperitoneal; procedure, shortened: as §3
Mus musculus [19] = assay: Toxicity in CD-1 mouse allografted with mouse EAC cells assessed as change in body weight at 40 mg/kg administered qd for 6 days (reference value: 26.8%); format: organism-based, Ehrlich; design: dose 40 mg/kg; conditions: in vivo, 144 h; procedure, shortened: as §2
[20] = Antineoplastic activity against mouse Hepa129 cells allografted in C3H mouse assessed as average survival at 20 mg/kg administered qd for 6 days (reference value: 18 +/- 0.6 days); format: functional; procedure, shortened: as §1
[21] = Antineoplastic activity against mouse S180A cells allografted in CD-1 mouse assessed as average survival at 20 mg/kg administered qd for 6 days (reference value: 12.9 +/- 1.2 days); format: functional; procedure, shortened: as §1
[22] = Antineoplastic activity against mouse Hepa129 cells allografted in C3H mouse assessed as mouse survival at 60 mg/kg administered qd for 6 days measured for 50 days relative to control; format: functional; procedure, shortened: as §1
Mus musculus [23] = assay: Toxicity in CD-1 mouse allografted with 1-formylisoquinoline thiosemicarbazone-resistant mouse S180A cells assessed as change in body weight at 40 mg/kg administered qd for 6 days (reference value: 29.6%); format: organism-based; design: dose 40 mg/kg; conditions: in vivo, 144 h; procedure, shortened: as §2
Mus musculus [24] = assay: Effect on DNA synthesis in tumor of CD-1 mouse allografted with mouse S180A cells assessed as [3H]-thymidine incorporation at 80 mg/kg, ip pretreated for 6 hrs followed by radiotracer-addition measured after 1 hr relative to control; format: functional; conditions: route intraperitoneal; procedure, shortened: as §4
Mus musculus [25] = assay: Toxicity in CD-1 mouse allografted with mouse EAC cells assessed as change in body weight at 20 mg/kg administered qd for 6 days (reference value: 26.8%); format: organism-based, Ehrlich; design: dose 20 mg/kg; conditions: in vivo, 144 h; procedure, shortened: as §2

## Cc1ccc(S(=O)(=O)N/N=C/c2cccc[n+]2[O-])cc1
[1]
  survival at 20 mg/kg: 10%
Mus musculus [2]
  Activity: -1.8%
Mus musculus [3]
  Activity: -3.1%
[4]
  Survival: 24.4 days
Mus musculus [5]
  Activity: 0%
Mus musculus [6]
  Activity: 21.6%
Mus musculus [7]
  Activity: 71%
Mus musculus [8]
  Activity: 73%
Mus musculus [9]
  Activity: 89%
Mus musculus [10]
  Activity: -8%
[11]
  Survival: 36.3 days
Mus musculus [12]
  Activity: 71%
Mus musculus [13]
  Activity: 65%
Mus musculus [14]
  Activity: 71%
Mus musculus [15]
  Activity: 74%
[16]
  Survival: 38.4 days
[17]
  survival at 40 mg/kg: 20%
Mus musculus [18]
  Activity: 93%
Mus musculus [19]
  Activity: -3.3%
[20]
  Survival: 22.2 days
[21]
  Survival: 24.9 days
[22]
  survival at 60 mg/kg: 20%
Mus musculus [23]
  Activity: 3.4%
Mus musculus [24]
  Activity: 63%
Mus musculus [25]
  Activity: 2.4%
